The values that follow come from ChEMBL document CHEMBL5620424, “Design, synthesis and evaluation of novel 2-phenyl-3-(1H-pyrazol-4-yl)pyridine positive allosteric modulators for the M4 mAChR” (Eur J Med Chem, 2023).

Calls of active or inactive are those of the source. The rule behind the calls is not given here.

Data set [1] has as its target T1, Muscarinic acetylcholine receptor M4 (Homo sapiens) (UniProt P08173).
T1 sequence (whole entry): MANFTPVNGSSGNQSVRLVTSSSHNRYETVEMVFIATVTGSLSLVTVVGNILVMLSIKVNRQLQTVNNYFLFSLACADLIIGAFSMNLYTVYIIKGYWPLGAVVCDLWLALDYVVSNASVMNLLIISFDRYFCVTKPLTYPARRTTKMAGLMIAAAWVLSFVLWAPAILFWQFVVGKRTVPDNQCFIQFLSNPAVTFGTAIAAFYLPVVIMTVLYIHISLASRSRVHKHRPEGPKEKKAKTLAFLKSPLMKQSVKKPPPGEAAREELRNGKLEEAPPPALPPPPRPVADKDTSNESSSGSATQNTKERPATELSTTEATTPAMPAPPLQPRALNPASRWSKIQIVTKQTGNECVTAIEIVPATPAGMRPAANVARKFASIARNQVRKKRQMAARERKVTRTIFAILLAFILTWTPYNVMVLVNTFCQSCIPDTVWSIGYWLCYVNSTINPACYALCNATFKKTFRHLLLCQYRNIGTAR
Briefly: Displacement of 3[H]-NMS from human M4 mAChR expressed in Flp-In-CHO cells assessed as binding co-operativity (log alpha) incubated for 6 hrs in presence of ACh by microbeta2 plate reader assay. The note with it: filed as positive allosteric modulator. It counts as cell-based. In outline:
(§1)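 Intact FlpInCHO-hM4 cells, 20,000/well grown overnight, in HBSS pH 7.4 with [3H]-NMS 0.5 nM, ACh (0.01 μM–10 mM) and modulator (0.1–10 μM), shaken 6 h at room temperature. Washed with ice-cold 0.9% NaCl, then scintillation counting. Nonspecific binding defined with 10 μM atropine. pKB and log α(ACh) from global fit to allosteric ternary complex model, with log α′(NMS) fixed at –3 under strong negative cooperativity. 4–5 experiments in duplicate.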

Data set [2] has as its target T2, Muscarinic acetylcholine receptor M5 (Homo sapiens) (UniProt P08912).
T2 sequence (whole entry): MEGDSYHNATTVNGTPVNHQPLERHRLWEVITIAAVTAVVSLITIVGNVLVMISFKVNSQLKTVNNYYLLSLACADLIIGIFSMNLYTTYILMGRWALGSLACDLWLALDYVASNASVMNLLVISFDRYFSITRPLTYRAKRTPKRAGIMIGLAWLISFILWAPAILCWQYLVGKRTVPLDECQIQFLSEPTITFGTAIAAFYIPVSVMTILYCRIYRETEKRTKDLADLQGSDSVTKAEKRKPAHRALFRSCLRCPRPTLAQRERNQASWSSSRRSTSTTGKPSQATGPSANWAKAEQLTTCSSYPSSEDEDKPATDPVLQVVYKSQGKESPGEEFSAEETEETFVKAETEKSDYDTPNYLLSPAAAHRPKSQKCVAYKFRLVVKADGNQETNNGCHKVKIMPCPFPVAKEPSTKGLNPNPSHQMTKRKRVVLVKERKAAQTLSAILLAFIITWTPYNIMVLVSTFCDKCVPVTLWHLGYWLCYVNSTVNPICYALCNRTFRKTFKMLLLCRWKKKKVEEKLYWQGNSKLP
Briefly: Positive allosteric modulation at human M5 mAChR expressed in Flp-In-CHO cells at 10 uM incubated for 5 mins by […]. It is filed as cell-based. The method, boiled down:
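FlpInCHO cells stably expressing human M1–M5 mAChRs, serum-deprived in HBSS 4 h at 37 °C, then ACh (10 nM–10 μM) with or without modulator at 10 μM for 5 min at 37 °C. Cells lysed and frozen overnight. pERK1/2 measured by AlphaScreen SureFire Ultra, as % of response to 10% FBS.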

Data set [3] concerns the target T1, Muscarinic acetylcholine receptor M4 (Homo sapiens). Briefly: Displacement of 3[H]-NMS from human M4 mAChR expressed in Flp-In-CHO cells assessed as binding constant incubated for 6 hrs by microbeta2 plate reader assay. It is filed as cell-based. To be noted: filed as positive allosteric modulator. The method, boiled down:
as §1

The target is the same in data set [4]. Briefly: Positive allosteric modulation at Rluc-tagged human M4 mAChR expressed in Flp-In-CHO cells co-expressing eYFP-tagged beta-arrestin 2 assessed as efficacy of ACh-mediated beta-arrestin 2 recruitment (log tau B) incubated for 5 mins by luminometry. It is filed as cell-based. To be noted: filed as positive allosteric modulator. In outline:
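FlpInCHO cells co-transfected with human M4-Rluc8 (20 ng/well) and β-arrestin-2-eYFP (80 ng/well) using PEI, assayed after 48 h. Coelenterazine h (5 μM) preincubated 5 min, then ACh plus modulator ranges for 5 min at 37 °C; BRET at 475/535 nm. Fit to simplified operational model with slope 1 and KB fixed from binding. 4–5 experiments in duplicate.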
(In general: Recruitment of arrestin is a read-out of receptor activation apart from second messengers.)

Data set [5] addresses T3, Muscarinic acetylcholine receptor M1 (Homo sapiens) (UniProt P11229).
T3 sequence (whole entry): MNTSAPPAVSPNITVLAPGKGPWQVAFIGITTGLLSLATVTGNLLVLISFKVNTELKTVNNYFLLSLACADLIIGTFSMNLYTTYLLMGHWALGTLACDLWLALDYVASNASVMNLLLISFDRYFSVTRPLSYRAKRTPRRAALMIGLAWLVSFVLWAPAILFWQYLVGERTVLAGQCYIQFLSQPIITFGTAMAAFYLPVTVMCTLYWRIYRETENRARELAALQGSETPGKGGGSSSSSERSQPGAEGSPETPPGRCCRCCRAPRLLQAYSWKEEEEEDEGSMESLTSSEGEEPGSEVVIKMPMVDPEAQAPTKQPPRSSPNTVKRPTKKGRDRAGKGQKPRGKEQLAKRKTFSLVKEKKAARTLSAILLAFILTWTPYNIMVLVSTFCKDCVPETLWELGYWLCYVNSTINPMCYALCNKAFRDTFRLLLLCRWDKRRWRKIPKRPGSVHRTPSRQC
Briefly: Positive allosteric modulation at human M1 mAChR expressed in Flp-In-CHO cells at 10 uM incubated for 5 mins by AlphaScreen SureFire Ultra pERK1/2 assay. Background: In Alpha technology, singlet oxygen from a donor bead excites a nearby acceptor bead.

Data set [6] can be described thus: Drug concentration in plasma of naive C57BL/6J mouse at 10 mg/kg, ip measured after 20 to 30 mins. It is filed as ADME, organism-based. The note with it: in vivo, time 20-30 min. In outline: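 Male C57Bl/6J mice, naïve, 10–12 weeks old, dosed i.p. at 10 mg/kg in 10% DMSO, 1.1% Tween 80, 21.8 mM Tris. Blood by cardiac puncture under anaesthesia at 20 or 90 min (n = 2–3 per time point). Brain concentration corrected for compound in brain vasculature. Mean nM ± SEM reported; Kp = Cbrain/Cplasma, reported as a range.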

Data set [7] concerns the target T1, Muscarinic acetylcholine receptor M4 (Homo sapiens). Briefly: Positive allosteric modulation at human M4 mAChR expressed in Flp-In-CHO cells co-expressing CAMYEL biosensor assessed as change in maximum ACh-mediated response at 10 uM incubated for 5 mins by BRET assay relative to control. It counts as cell-based. The method, boiled down:
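FlpInCHO cells stably expressing human M4 mAChR, transiently transfected with CAMYEL cAMP BRET biosensor (60 ng/well, PEI), assayed 48 h later in HBSS pH 7.4. Full ACh concentration-response curve alone or with modulator at 1 or 10 μM, co-added with coelenterazine h (5 μM), 5 min, 37 °C. Three-parameter logistic fit; ACh curve values subtracted from ACh+modulator values. Δbaseline and ΔEmax given as % of maximal ACh response without modulator. 4 experiments in duplicate, SEM pooled.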
(BRET reads energy transfer from a luciferase to a nearby fluorophore.)

Where [8] appears, read: filed as positive allosteric modulator.

As usually defined, the pKb is −log10 of the Kb, conventionally taken in molar units. A word on the Emax: it is the size of the effect at its maximum, as opposed to the concentration needed. On to `Cc1ccc(-c2cnn(CC3CCCC3)c2)c(-c2ccc3c(c2)C(=O)N(C)C3)n1`, for which the log(activity) stood at 2.12 in data set [1] and 0.99 in data set [4]. Besides, the outcome in data set [2] and in data set [5] was inactive. In data set [3], the pKb amounted to 6.22. In addition, the concentration in data set [6] was found to be 2440 nM. Further, the Emax in data set [7] (setting [8]) stood at 44.7%.
With `Cc1ccc(-c2cnn(CC3CCCC3)c2)c(-c2ccc(N)c([N+](=O)[O-])c2)n1`, the log(activity) in data set [1] was 1.87; in data set [4], 0.39. Besides, the result in data set [2] and in data set [5] was inactive. Moreover, the negative-log Kb (pKb) in data set [3] came out at 4.75. For the same molecule, in data set [6], the concentration came to 2430 nM. In addition, the Emax in data set [7] turned out to be 5.6%.
Turning to `Cc1ccc(-c2cnn(CC3CCCC3)c2)c(-c2ccc(F)c(F)c2)n1`, the log(activity) stood at 2.04 in data set [1] and 0.31 in data set [4]. Further, the result in data set [2] and in data set [5] was inactive. In addition, in data set [3], the pKb is 4.53. In data set [6], this molecule yielded a concentration of 915 nM. Also, the Emax in data set [7] (setting [8]) is 129%.
